# The list is not random: actives were taken first. Their share in the collection is about 1.5%.
# APJ antagonist = APJ receptor antagonism; P35414; inhibition, % at 20 µM; 330,000 compounds, 0.32% hits; CHO-K1 APJ beta-arrestin complementation, luminescence;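 active means inhibition above about 40% at 20 µM, limit read from the data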;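 further: cells challenged with 10 nM apelin-13 agonist together with compound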
# EBI2 block = EBI2 (human) antagonism | P32249 | EBI2 beta-arrestin recruitment, luminescence, 7a,25-OHC stimulated | inhibition, % at 5 µM | 360,000 compounds, 0.81% hits | AID 651636; in the data active means inhibition above about 38%;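 further: enzyme fragment complementation signal reports receptor beta-arrestin coupling in cells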
# CCR6 antag = antagonists of human CCR6 receptor; P51684; CHO-K1 CCR6 PathHunter beta-arrestin, luminescence, CCL20-stimulated; inhibition, % at 20 µM; 340,000 compounds, 0.49% hits; AID 493098;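 active means compounds whose inhibition of the agonist-driven luminescence signal at 20 µM reaches about 50%, limit read from the data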;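 further: cells stimulated with CCL20 at 14 nM final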
# Target sequence (P51684 whole entry, looked up): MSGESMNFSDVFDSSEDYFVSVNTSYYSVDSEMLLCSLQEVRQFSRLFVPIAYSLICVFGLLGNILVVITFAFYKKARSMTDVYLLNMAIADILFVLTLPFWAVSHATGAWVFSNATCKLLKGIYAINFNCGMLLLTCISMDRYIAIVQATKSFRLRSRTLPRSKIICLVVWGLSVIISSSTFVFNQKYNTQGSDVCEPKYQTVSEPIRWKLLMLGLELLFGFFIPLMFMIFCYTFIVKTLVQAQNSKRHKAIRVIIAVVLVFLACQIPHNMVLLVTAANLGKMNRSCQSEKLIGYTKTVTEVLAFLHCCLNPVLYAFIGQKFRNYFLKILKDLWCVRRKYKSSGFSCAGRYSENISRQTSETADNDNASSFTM
# CXCR6 inh = inhibitors of human CXCR6 receptor. O00574. CHO-K1 PathHunter CXCR6 beta-arrestin, luminescence. inhibition, % at 20 µM. 360,000 compounds, 0.36% hits. AID 602244; in the data active means inhibition above about 34%, passing the limit was not always enough;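 further: antagonist mode with CXCL16 agonist at 10 nM final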
# APJ agonist = activates the human apelin receptor APJ. 330,000 compounds, 0.11% hits. P35414. AID 2520. activation, % at 20 µM. CHO-K1 APJ PathHunter beta-arrestin, luminescence; 0% DMSO wells, 100% apelin;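 active means activation more than six SD over the plate average, tested at 20 µM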
#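 Test system: CHO-K1 APJ beta-arrestin complementation cell line. Amount: cell density 1000 per well. Controls: DMSO negative, 10 nM Apelin-13 positive. Signal: luminescent beta-gal fragment complementation, chemiluminescent substrate. Read-out basis: agonist-driven arrestin binding to APJ. Timing: compound stimulation 90 min at 25 °C, detection 60 min.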
# CXCR6 confirm = confirmation of human CXCR6 receptor antagonists; 700 compounds, 65% hits; CHO-K1 CXCR6 PathHunter beta-arrestin, luminescence; inhibition, % at 20 µM; AID 602409; shares compounds with CXCR6 inh;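 active means mean inhibition over four retests above 40%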;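 further: receptor stimulated with 10 nM CXCL16 agonist; beta-galactosidase fragment complementation upon beta-arrestin recruitment to receptor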
# Numbers stand for hits; – = inactive; · = no result given.
SMILES,APJ antagonist,EBI2 block,CCR6 antag,CXCR6 inh,APJ agonist,CXCR6 confirm
Cc1ccc(C(O)C(=O)c2ccco2)cc1 (stereo not given),–,–,–,–,–,·
O=C1N/C(=N\S(=O)(=O)c2ccccc2)S/C1=C\c1cc([N+](=O)[O-])ccc1O,–,–,–,–,–,·
C=CC[C@H](CC(=O)N(CCO)Cc1ccccc1)C(=O)NC[C@H](OC(=O)[C@@H](CC=C)Cc1ccc(F)cc1)c1ccccc1,–,–,–,47.7,–,–
Cc1nc2c(OCc3ccc(C(F)(F)F)cc3)cccn2c1N(C)CC1CC1,·,–,·,46.8,·,–
N=c1c(C(=O)NC2CCCCC2)cc2c(=O)n3ccccc3nc2n1Cc1ccccc1,–,–,–,–,–,·
COc1ccc(S(=O)(=O)Nc2ccccn2)cc1,–,–,–,–,–,·
Cc1ccc(CNC(=O)C2CCN(S(=O)(=O)N3CCCCC3)CC2)cc1,–,–,–,–,–,·
Cc1occc1C(=O)NNC(=S)NC(=O)COc1ccc(Cl)cc1Cl,–,–,–,41.5,–,–
CN1c2ccc([N+](=O)[O-])cc2N(C)C1(C)c1ccccc1 (stereo not given),–,–,54.2,42.7,–,–
Cc1ccccc1CS(=O)(=O)c1nnc([C@H](Cc2ccccc2)NC(=O)OC(C)(C)C)o1,–,–,88.6,64.5,–,58.2
CC(=O)Oc1ccc(N2C(=O)C3C4C=CC(CO)(O4)C3C2=O)cc1 (stereo not given),–,–,–,–,–,·
CC(C)C[C@@H]1COc2cccc(N3CCC[C@H]3CO)c2S(=O)(=O)N1,·,–,·,–,·,·
Nc1sccc1C(=O)NCCN1CCOCC1,·,–,·,·,·,·
CC(C)(C)OC(=O)N1CCC[C@H]1c1nnc(SCC(=O)Nc2cccc(Cl)c2)o1,–,–,–,–,–,·
COc1ccc(C(C(=O)NC(C)(C)C)n2c(-c3ccc(-c4ccccc4)cc3)nc3ccccc32)cc1 (stereo not given),·,–,·,·,·,·
Cc1ccc(CNC(=O)C2CCC(=O)N(Cc3cccc(F)c3)C2)s1 (stereo not given),·,–,·,–,·,·
CCc1nnc(NC(=O)c2cc(-c3ccncc3)nc3ccccc23)s1,–,–,–,47.4,–,–
O=C(NCC(F)(F)F)c1csc([C@@H]2O[C@H](CO)[C@H](O)[C@H](O)[C@H]2O)n1,·,–,·,–,·,·
O=C(Nc1cccnc1)C1Cc2c(-c3ccc4c(c3)OCO4)ccnc2O1 (stereo not given),·,–,·,–,·,·
C=C1CC(COc2cc(=O)oc3ccccc23)(c2ccccc2)OC1=O (stereo not given),·,52.0,100.3,88.9,·,89.6
COc1cccc(-c2nnc(NC(=O)c3ccc(Cl)s3)o2)c1,–,–,·,54.9,–,45.7
Cc1ccc(NC(=S)N/N=C/c2ccc([N+](=O)[O-])s2)cc1,–,49.8,71.5,51.7,–,72.0
Cc1ccnc(NC(=O)CNC(=O)c2sc3ccccc3c2Cl)c1,–,–,–,–,–,·
CSCCC(NC(=O)c1ccccc1)C(=O)OCC(=O)NCc1ccco1 (stereo not given),–,–,–,–,–,·
Fc1ccc(Sc2nc(-c3ccccc3)nnc2C(F)(F)F)cc1,–,–,50.1,44.6,–,63.2
SMILES,APJ antagonist,EBI2 block,CCR6 antag,CXCR6 inh,APJ agonist,CXCR6 confirm
C=CC[C@@H](CC(=O)N(CCO)Cc1ccccc1)C(=O)N[C@@H](COC(=O)[C@@H](CC=C)Cc1ccc(F)cc1)Cc1ccccc1,–,–,–,41.8,–,–
Cc1cccc(OCCNc2ccc(C(F)(F)F)cc2[N+](=O)[O-])c1,–,–,–,–,–,·
CCC/C=C/c1ccc(CN2C(C)C(=O)N(Cc3cn(CCOCOC)nn3)CCS2(=O)=O)cc1 (stereo not given),·,–,·,41.5,·,–
O=C(CSc1nnc(-c2ccco2)n1-c1ccccc1)N1CCOCC1,–,–,–,63.4,–,–
Cc1ccc(N/C=C(/C#N)c2ccsc2)cc1,–,–,–,–,–,·
Cc1ccc(F)cc1C(=O)N1CCCCC1c1cc(C(=O)NC(C)C)no1 (stereo not given),·,–,·,–,·,·
O=C1NC[C@H](c2ccccc2)OC(=O)[C@@H](Cc2ccc(F)cc2)CC/C=C/C[C@@H]1CC(=O)N(CCO)Cc1ccccc1,·,–,61.8,55.1,·,45.0
